Assay results taken from ChEMBL document CHEMBL1649435, “The octadecyloxyethyl ester of (S)-9-[3-hydroxy-2-(phosphonomethoxy) propyl]adenine is a potent and selective inhibitor of hepatitis C virus replication in genotype 1A, 1B, and 2A replicons” (Antimicrob Agents Chemother, 2009).
pEC50: −log10 of the molar value.

Key:
[1] = Cytotoxicity against human Huh7.5 cells administered for 3 days measured 24 hrs after last dose by neutral red dye uptake assay; type: cell-based, Huh-7
[2] = Selectivity index, ratio of CC50 for human Huh7.5 cells to EC50 for HCV genotype 2A SGR-JFH-1 infected in human Huh7.5 cells; parameters: species or system Huh-7
In short: (§1)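 SI is CC50 divided by EC50, both from the same BM4-5 FEO (1B) or SGR-JFH-1 FEO (2A) replicon Huh-7.5.1 cultures. Cells (10,000 per well) got compound up to 100 μM (0.3% DMSO final) for 48 to 72 h. EC50 came from the luciferase read-out, CC50 from a fluorescent viability/death assay. Each condition was run in triplicate.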

[3] = Selectivity index, ratio of CC50 for human Huh7.5 cells to EC50 for HCV genotype 1B BM4-5 infected in human Huh7.5 cells; parameters: species or system Huh-7; in short: as §1
Hepatitis C virus [4] = assay: Antiviral activity against HCV1B BM4-5 infected in human Huh7.5 cells assessed as decrease in intracellular viral RNA treated for 3 days measured 24 hrs after last dose by luciferase reporter gene-based […]; type: functional, organism-based, Hepacivirus hominis; details: genotype 1b BM4-5, Huh-7
In short: (§2)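 Huh-7.5.1 human hepatoma cells stably carried the BM4-5 FEO (genotype 1B) or SGR-JFH-1 FEO (genotype 2A) replicon, selected with 500 μg/ml G-418. Cells were seeded at 10,000 per well and incubated with compound up to 100 μM (0.3% DMSO final) for 48 to 72 h. Luciferase light units gave dose-response EC50s. Each condition was run in triplicate, with 3 or 4 experimental replicates.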

Hepatitis C virus [5] = assay: Antiviral activity against HCV2A SGR-JFH-1 infected in human Huh7.5 cells assessed as decrease in intracellular viral RNA treated for 3 days measured 24 hrs after last dose by luciferase reporter gene-based […]; type: functional, organism-based, Hepacivirus hominis; details: genotype 2a SGR-JFH-1, Huh-7; in short: as §2

| Structure (SMILES) | CC50 at 72 h [1] [µM] | Selectivity Index [2] | Selectivity Index [3] | pEC50 (Hepatitis C virus [4]) | pEC50 (Hepatitis C virus [5]) |
| --- | --- | --- | --- | --- | --- |
| CCCCCCCCCCCCCCCCCCOCCOP(=O)(O)CO[C@@H](CO)Cn1cnc2c(N)ncnc21 | > 100 | >4 | >14 | 5.15 | 4.57 |
| Nc1ncnc2c1ncn2C[C@H](CO)OCP(=O)(O)O | > 100 | – | – | < 4.00 | < 4.00 |
| CCCCCCCCCCCCCCCCOCCCOP(=O)(O)CO[C@@H](CO)Cn1cnc2c(N)ncnc21 | > 100 | >2 | >15 | 5.17 | 4.39 |
| Nc1ncnc2c1ncn2C[C@@H](CO)OCP(=O)(O)O | > 100 | – | – | < 4.00 | < 4.00 |
| CCCCCCCCCCCCCCCCOCCCOP(=O)(O)CO[C@H](CO)Cn1cnc2c(N)ncnc21 | 85.3 | 13 | 42 | 5.69 | 5.19 |
| CCCCCCCCCCCCCCCCCCOCCOP(=O)(O)CO[C@H](CO)Cn1cnc2c(N)ncnc21 | 35.6 | 52 | 27 | 5.88 | 6.16 |
